Data taken from ChEMBL document CHEMBL1128504, “Novel, potent, and orally active substance P antagonists: synthesis and antagonist activity of N-benzylcarboxamide derivatives of pyrido[3,4-b]pyridine” (J Med Chem, 1995).

Key:
[1] = tested on: Cavia porcellus; test: Inhibition of capsaicin-induced plasma extravasation in guinea-pig trachea on intravenous administration; format: functional
[2] = tested on: Cavia porcellus; test: Inhibition of capsaicin-induced plasma extravasation in guinea-pig trachea on peroral administration; format: functional; details: po
Procedure, shortened: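 Male Hartley guinea pigs (n = 6); sample given orally 45 min before pentobarbital 35 mg/kg ip. Capsaicin […] plus Evans' blue 20 mg/kg iv in ethanol-saline (3:7); trachea removed 10 min later after saline perfusion. Dye extracted in acetone-sodium sulfate and read at 620 nm per g tissue. Inhibition calculated relative to blank and control means.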

[3] = biological target: Substance-P receptor (Homo sapiens, UniProt P25103); test: Inhibition of [125I]-BH-Substance P binding to tachykinin receptor 1 in human IM-9 cells; format: cell-based
Chain of Substance-P receptor (P25103 whole entry): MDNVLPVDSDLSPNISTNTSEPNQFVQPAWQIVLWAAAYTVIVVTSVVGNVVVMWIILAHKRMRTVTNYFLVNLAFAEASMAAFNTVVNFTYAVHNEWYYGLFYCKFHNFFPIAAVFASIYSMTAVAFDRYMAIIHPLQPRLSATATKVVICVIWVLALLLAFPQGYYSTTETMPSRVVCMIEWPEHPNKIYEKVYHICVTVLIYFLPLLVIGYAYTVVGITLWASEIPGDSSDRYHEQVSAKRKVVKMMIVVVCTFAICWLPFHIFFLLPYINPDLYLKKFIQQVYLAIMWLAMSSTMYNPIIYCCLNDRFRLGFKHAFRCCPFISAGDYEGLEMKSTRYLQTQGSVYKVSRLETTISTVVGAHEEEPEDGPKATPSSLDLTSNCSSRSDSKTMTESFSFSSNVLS

[4] = tested on: Cavia porcellus; test: Percent inhibition of capsaicin-induced plasma extravasation in guinea-pig trachea at 3 mg/kg intravenous administration; format: functional

| Compound | IC50 [3] [nM] | other results |
| --- | --- | --- |
| CN(Cc1cc(C(F)(F)F)cc(C(F)(F)F)c1)C(=O)c1c(-c2ccc(F)cc2)c2ccccc2c(=O)n1C | 0.4 | ED50 [1]: 0.063 mg/kg; ED50 [2]: 1 mg/kg |
| CN(Cc1cc(C(F)(F)F)cc(C(F)(F)F)c1)C(=O)c1c(-c2ccccc2)c2cccnc2c(=O)n1C | 0.25 | ED50 [1]: 0.027 mg/kg; ED50 [2]: 0.17 mg/kg |
| Cc1ccc(-c2c(C(=O)N(C)Cc3cc(Cl)cc(Cl)c3)n(C)c(=O)c3ncccc23)cc1 | 3.4 | – |
| Cc1cc2c(-c3ccccc3)c(C(=O)N(C)Cc3cc(C(F)(F)F)cc(C(F)(F)F)c3)n(C)c(=O)c2cc1C | – | ED50 [1]: 0.49 mg/kg |
| Cc1cc2c(-c3ccccc3)c(NC(=O)N(C)Cc3ccccc3Cl)n(C)c(=O)c2cc1C | – | inhibition in vivo at 3 mg/kg [4]: 58.5% |
| COc1ccccc1CN[C@H]1CCCN[C@H]1c1ccccc1 [CP-99994] | – | ED50 [1]: 0.017 mg/kg; ED50 [2]: 8.7 mg/kg |
| Cc1ccccc1-c1c(C(=O)NCc2cc(C(F)(F)F)cc(C(F)(F)F)c2)n(C)c(=O)c2ccccc12 | – | ED50 [1]: 1.1 mg/kg |
| Cc1ccccc1-c1c(C(=O)N(C)Cc2cc(C(F)(F)F)cc(C(F)(F)F)c2)n(C)c(=O)c2ccccc12 | – | ED50 [1]: 0.18 mg/kg; ED50 [2]: 0.81 mg/kg |
| CN(Cc1cc(C(F)(F)F)cc(C(F)(F)F)c1)C(=O)c1c(-c2ccc(F)cc2)c2cccnc2c(=O)n1C | 0.21 | ED50 [1]: 0.017 mg/kg; ED50 [2]: 0.068 mg/kg |
| CN(Cc1ccccc1Cl)C(=O)c1c(-c2ccc(F)cc2)c2cccnc2c(=O)n1C | 32 | – |
| Cc1cc2c(-c3ccccc3)c(NC(=O)N(C)Cc3ccccc3)n(C)c(=O)c2cc1C | – | inhibition in vivo at 3 mg/kg [4]: 57.3% |
| Cn1c(C(=O)NCc2cc(C(F)(F)F)cc(C(F)(F)F)c2)c(-c2ccc(F)cc2)c2cccnc2c1=O | 1.1 | ED50 [1]: 0.48 mg/kg |
| CN(Cc1cc(C(F)(F)F)cc(C(F)(F)F)c1)Cc1c(-c2ccccc2)c2ccccc2c(=O)n1C | 600 | – |
| COc1ccccc1CNCc1c(-c2ccccc2)c2cc(C)c(C)cc2c(=O)n1C | – | inhibition in vivo at 3 mg/kg [4]: 36.3% |
| Cc1ccc(-c2c(C(=O)N(C)Cc3cc(C(F)(F)F)cc(C(F)(F)F)c3)n(C)c(=O)c3ncccc23)cc1 [7-METHYL-8-OXO-5-P-TOLYL-7,8-DIHYDRO-[1,7]NAPHTHYRIDINE-6-CARBOXYLIC ACID (3,5-BIS-TRIFLUOROMETHYL-BENZYL)-METHYL-AMIDE (STRUCTURAL MIX)] | 7 | ED50 [2]: 0.11 mg/kg |
| COc1ccccc1CN(C)C(=O)c1c(-c2ccc(F)cc2)c2cccnc2c(=O)n1C | – | ED50 [1]: 0.084 mg/kg |
| Cc1cc(C)cc(CN(C)C(=O)c2c(-c3ccc(F)cc3)c3cccnc3c(=O)n2C)c1 | 5.1 | – |

More lines, main results first:

| IC50 [3] [nM] | Compound | other results |
| --- | --- | --- |
| 840 | Cc1cccc(NC(=O)Nc2c(-c3ccccc3)c3cc(C)c(C)cc3c(=O)n2C)c1 | – |
| 860 | COc1ccccc1CNC(=O)c1c(-c2ccccc2)c2ccccc2c(=O)n1C | – |
| 480 | CN(Cc1ccccc1Cl)C(=O)Nc1c(-c2ccc(F)cc2)c2ccccc2c(=O)n1C | – |
| 250 | Cc1cc2c(-c3ccccc3)c(CNCc3cc(C(F)(F)F)cc(C(F)(F)F)c3)n(C)c(=O)c2cc1C | – |
| 110 | CN(Cc1c(-c2ccccc2)c2ccccc2c(=O)n1C)C(=O)Cc1cc(C(F)(F)F)cc(C(F)(F)F)c1 | – |
| 140 | Cc1cc2c(-c3ccccc3)c(NC(=O)NCc3ccccc3)n(C)c(=O)c2cc1C | – |
| 28 | Cc1cc(C)cc(CN(C)C(=O)Nc2c(-c3ccccc3)c3cc(C)c(C)cc3c(=O)n2C)c1 | – |
| 4.4 | Cc1ccc(-c2c(C(=O)N(C)Cc3cc(C)cc(C)c3)n(C)c(=O)c3ncccc23)cc1 | – |
| 460 | COc1ccccc1CNCc1c(-c2ccccc2)c2ccccc2c(=O)n1C | – |
| 470 | COc1ccccc1CNC(=O)c1c(-c2ccccc2C)c2ccccc2c(=O)n1C | – |
| 1100 | CN(Cc1ccccc1)C(=O)Nc1c(-c2ccccc2)c2ccccc2c(=O)n1C | – |
| 54 | Cc1cc2c(-c3ccccc3)c(NC(=O)N(C)Cc3cc(C(F)(F)F)cc(C(F)(F)F)c3)n(C)c(=O)c2cc1C | – |
| 32 | Cc1cc(C)cc(CN(C)C(=O)c2c(-c3ccccc3C)c3ccccc3c(=O)n2C)c1 | – |
| 800 | COc1ccccc1CN(C)Cc1c(-c2ccccc2)c2cc(C)c(C)cc2c(=O)n1C | – |
